We go through 1 molecule from ChEMBL document CHEMBL3414472, “Synthesis, SAR, and series evolution of novel oxadiazole-containing 5-lipoxygenase activating protein inhibitors: discovery of 2-[4-(3-{(r)-1-[4-(2-amino-pyrimidin-5-yl)-phenyl]-1-cyclopropyl-ethyl}-[1,2,4]oxadiazol-5-yl)-pyrazol-1-yl]-N,N-dimethyl-acetamide (BI 665915)” (J Med Chem, 2015).

For one series, the target named is CYP3A4 (Homo sapiens, UniProt P08684). The series is described as follows: Induction of CYP3A4 in human hepatocytes using midazolam as substrate assessed as formation of 1'-hydroxymidazolam up to 30 uM preincubated for 48 hrs followed by substrate addition measured up to 120 mins relative to control. It is filed as ADME, cell-based, Hepatocyte. The settings on record: probe midazolam, read-out: FC. In short, it runs like this: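 Freshly plated, sandwich-cultured, single-donor human hepatocytes were exposed to compound or rifampicin (25 µM) for 48 h, with medium and dosing agent renewed every 24 h. The linear slope of 1'-hydroxymidazolam formation over time (to 120 min) was determined. Fold induction is the compound slope divided by the solvent control slope.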
Sequence of CYP3A4 (P08684 whole entry): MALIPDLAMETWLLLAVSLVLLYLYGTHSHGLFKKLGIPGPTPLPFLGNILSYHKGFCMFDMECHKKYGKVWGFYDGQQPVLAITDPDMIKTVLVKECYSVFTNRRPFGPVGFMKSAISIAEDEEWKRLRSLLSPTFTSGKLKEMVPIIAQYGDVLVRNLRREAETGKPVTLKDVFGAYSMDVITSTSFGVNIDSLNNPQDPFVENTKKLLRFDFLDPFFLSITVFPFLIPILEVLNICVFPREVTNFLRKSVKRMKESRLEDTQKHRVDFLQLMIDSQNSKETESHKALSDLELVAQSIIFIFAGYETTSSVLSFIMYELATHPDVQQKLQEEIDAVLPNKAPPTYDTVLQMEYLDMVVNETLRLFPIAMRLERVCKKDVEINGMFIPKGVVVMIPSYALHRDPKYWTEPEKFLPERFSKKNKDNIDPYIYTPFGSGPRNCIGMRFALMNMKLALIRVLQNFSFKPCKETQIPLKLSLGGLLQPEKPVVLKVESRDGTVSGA

Series [1] is described as follows: Plasma concentration in C57BL/6 mouse at 10 mg/kg, po after 2 hrs. It counts as ADME, organism-based. Further details: dose 10 mg/kg, route oral; call rule not given here.
For the next series, the target named is Cytochrome P450 2D6 (Homo sapiens, UniProt P10635). The series is described as follows: Inhibition of CYP2D6 in human liver microsomes using dextromethorphan as substrate preincubated for 10 mins followed by NADPH addition measured after 6 mins. It counts as ADME. In short, it runs like this:
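Human liver microsomes (0.05 mg/mL protein) with cocktail substrates: 4 µM diclofenac (2C9), 3 µM dextromethorphan (2D6), 2.5 µM midazolam (3A4). Compound in 0.1 M potassium phosphate pH 7.4 preincubated 10 min at 37 °C; NADPH added, reaction 6 min at 37 °C.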

Series [2] in a line: Volume of distribution at steady state in rat at 1 mg/kg, iv and 10 mg/kg, po. It is filed as ADME, organism-based. The settings on record: in vivo, read-out: Vdss. In short, it runs like this:
(§1)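 iv 1 mg/kg in 70 % PEG; po 10 mg/kg as suspension in 0.5 % methyl cellulose/0.015 % Tween. Blood sampled at 11 timepoints (0, 5, 15, 30 min, 1, 2, 4, 6, 8, 12, 24 h) per dose; mean of n = 3. Clearance expressed as percent of hepatic blood flow.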

Series [3] is described as follows: Mean residence time in rat at 1 mg/kg, iv. It is filed as ADME, organism-based. Further details: dose 1 mg/kg, route intravenous. The settings on record: in vivo. In short, it runs like this: as §1
Series [4] can be described thus: Plasma concentration in C57BL/6 mouse at 3 mg/kg, po after 2 hrs. Further details: dose 3 mg/kg, route oral. It is filed as ADME, organism-based.
Series [5] deals with Prostaglandin G/H synthase 1 (Homo sapiens) (UniProt P23219). In words: Inhibition of cyclooxygenase-1 (unknown origin) at 10 uM relative to control.
Sequence of Prostaglandin G/H synthase 1 (Homo sapiens) (P23219 whole entry): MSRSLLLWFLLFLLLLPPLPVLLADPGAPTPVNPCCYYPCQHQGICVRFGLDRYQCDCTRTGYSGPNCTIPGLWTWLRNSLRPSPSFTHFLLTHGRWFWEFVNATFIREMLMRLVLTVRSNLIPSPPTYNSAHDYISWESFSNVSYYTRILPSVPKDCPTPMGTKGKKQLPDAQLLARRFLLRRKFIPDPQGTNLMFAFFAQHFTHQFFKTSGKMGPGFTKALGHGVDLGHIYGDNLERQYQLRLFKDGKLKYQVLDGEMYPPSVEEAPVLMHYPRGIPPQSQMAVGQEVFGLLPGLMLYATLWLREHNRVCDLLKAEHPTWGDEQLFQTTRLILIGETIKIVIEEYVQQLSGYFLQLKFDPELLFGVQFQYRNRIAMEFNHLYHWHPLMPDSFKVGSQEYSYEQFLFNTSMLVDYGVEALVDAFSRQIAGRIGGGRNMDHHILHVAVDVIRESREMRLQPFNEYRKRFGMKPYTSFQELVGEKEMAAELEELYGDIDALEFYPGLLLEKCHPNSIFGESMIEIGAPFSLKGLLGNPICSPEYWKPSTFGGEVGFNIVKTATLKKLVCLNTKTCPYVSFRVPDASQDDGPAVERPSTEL
The test system of series [6] is Mus musculus. The series is described as follows: In vivo inhibition of FLAP in C57BL/6 mouse assessed as LTB4 production in calcimycin-stimulated whole blood at 30 mg/kg, po after 2 hrs by ELISA (reference value: 100 +/- 13.3%). It counts as functional. More on the design: scale not given: the % may be the effect or the level left.
The test system of series [7] is Mus musculus. The series is described as follows: In vivo inhibition of FLAP in C57BL/6 mouse assessed as LTB4 production in calcimycin-stimulated whole blood at 1 mg/kg, po after 2 hrs by ELISA (reference value: 100 +/- 13.3%). It is filed as functional. More on the design: scale not given: the % may be the effect or the level left.
The target of series [8] is T1, Cytosolic phospholipase A2 (Homo sapiens) (UniProt P47712).
T1 sequence (whole entry): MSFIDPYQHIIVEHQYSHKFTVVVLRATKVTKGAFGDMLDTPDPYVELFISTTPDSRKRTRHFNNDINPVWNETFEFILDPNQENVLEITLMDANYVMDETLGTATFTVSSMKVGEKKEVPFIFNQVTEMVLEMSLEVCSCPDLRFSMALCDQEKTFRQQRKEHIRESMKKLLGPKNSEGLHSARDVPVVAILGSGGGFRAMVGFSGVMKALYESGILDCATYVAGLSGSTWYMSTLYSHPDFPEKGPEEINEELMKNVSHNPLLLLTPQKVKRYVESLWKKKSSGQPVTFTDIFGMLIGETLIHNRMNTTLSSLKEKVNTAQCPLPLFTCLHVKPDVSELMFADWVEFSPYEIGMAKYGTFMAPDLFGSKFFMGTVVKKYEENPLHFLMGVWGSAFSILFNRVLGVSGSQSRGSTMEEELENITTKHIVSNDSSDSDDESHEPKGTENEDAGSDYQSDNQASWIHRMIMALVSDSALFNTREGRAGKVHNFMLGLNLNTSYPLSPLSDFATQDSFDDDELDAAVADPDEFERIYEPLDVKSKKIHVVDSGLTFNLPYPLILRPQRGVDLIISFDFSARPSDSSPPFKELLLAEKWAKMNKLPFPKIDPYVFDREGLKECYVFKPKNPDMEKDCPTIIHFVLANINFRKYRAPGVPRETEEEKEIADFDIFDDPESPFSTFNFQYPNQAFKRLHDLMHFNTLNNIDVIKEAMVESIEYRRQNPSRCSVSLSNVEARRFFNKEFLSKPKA
The series is described as follows: Inhibition of phospholipase A2 (unknown origin) at 10 uM relative to control.

For series [9], the target named is T2, Prostaglandin G/H synthase 2 (Homo sapiens) (UniProt P35354).
T2 sequence (whole entry): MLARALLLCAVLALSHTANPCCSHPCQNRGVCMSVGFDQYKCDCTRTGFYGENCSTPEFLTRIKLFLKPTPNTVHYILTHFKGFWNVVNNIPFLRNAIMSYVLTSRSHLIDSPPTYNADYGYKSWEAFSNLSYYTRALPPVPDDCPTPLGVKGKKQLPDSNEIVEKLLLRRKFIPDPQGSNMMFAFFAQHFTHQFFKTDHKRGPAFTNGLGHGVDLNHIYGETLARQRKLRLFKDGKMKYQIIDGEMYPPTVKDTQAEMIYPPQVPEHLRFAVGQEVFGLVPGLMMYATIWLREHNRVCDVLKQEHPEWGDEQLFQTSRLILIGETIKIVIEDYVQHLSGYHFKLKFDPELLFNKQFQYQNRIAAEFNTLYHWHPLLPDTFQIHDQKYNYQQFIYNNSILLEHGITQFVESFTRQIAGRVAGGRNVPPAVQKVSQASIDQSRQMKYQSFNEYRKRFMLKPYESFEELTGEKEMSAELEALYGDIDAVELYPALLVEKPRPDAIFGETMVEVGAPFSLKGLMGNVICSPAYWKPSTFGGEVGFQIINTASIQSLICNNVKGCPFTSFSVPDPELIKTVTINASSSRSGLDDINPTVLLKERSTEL
In words: Inhibition of cycloxygenase-2 (unknown origin) at 10 uM relative to control.

The nature of series [10]: Mean residence time in cynomolgus monkey at 1 mg/kg, iv. It is filed as ADME, organism-based, Macaca fascicularis. More on the design: dose 1 mg/kg, route intravenous. The settings on record: in vivo. In short, it runs like this:
as §1

The next series has as its target Cytochrome P450 3A4 (Homo sapiens, UniProt P08684). The series is described as follows: Time-dependent inhibition of CYP3A4 in human liver microsomes using midazolam as substrate up to 100 uM by LC/MS/MS analysis. It is filed as ADME. In short, it runs like this:
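Primary incubation: 0.1 mg/ml human liver microsomes, 100 mM phosphate pH 7.4, 1 mM NADPH, 37 °C, compound 0 to 100 µM (7 concentrations). Aliquots taken at 0, 1, 3, 5, 15, 30 min into secondary incubation with 15 µM midazolam and 1 mM NADPH, quenched after 8 min; 1'-hydroxymidazolam measured by LC/MS/MS against a d4 internal standard.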

Series [11] is described as follows: Mean residence time in dog at 1 mg/kg, iv. It counts as ADME, organism-based, Canis lupus familiaris. More on the design: dose 1 mg/kg, route intravenous. The settings on record: in vivo. In short, it runs like this:
as §1

The nature of series [12]: Oral bioavailability in cynomolgus monkey at 10 mg/kg. It is filed as ADME, organism-based, Macaca fascicularis. The settings on record: in vivo. In a few lines: as §1

Sequence of Cytochrome P450 3A4 (P08684 whole entry): as the sequence (P08684 whole entry) above
Sequence of Cytochrome P450 2D6 (P10635 whole entry): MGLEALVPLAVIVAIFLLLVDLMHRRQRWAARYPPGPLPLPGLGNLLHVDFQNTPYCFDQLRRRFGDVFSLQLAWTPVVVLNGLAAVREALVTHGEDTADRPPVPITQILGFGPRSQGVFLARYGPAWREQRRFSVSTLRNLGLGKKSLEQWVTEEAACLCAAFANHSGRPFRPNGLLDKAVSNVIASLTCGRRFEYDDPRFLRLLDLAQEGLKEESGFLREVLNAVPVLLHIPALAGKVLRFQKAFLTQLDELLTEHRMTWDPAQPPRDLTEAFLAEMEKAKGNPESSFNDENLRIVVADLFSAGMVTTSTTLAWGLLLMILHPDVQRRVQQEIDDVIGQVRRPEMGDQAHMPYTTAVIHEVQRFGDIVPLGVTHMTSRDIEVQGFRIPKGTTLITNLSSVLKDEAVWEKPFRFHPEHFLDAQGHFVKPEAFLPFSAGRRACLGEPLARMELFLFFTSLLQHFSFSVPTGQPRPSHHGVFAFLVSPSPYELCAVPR

For `CN(C)C(=O)Cn1cc(-c2nc([C@@](C)(c3ccc(-c4cnc(N)nc4)cc3)C3CC3)no2)cn1` [BI 665915], the fold induction at 2 h at CYP3A4 was found to be 2. The concentration at 2 h was found to be 14.8 µM in [1] and 3.7 µM in [4]. Further, the IC50 on Cytochrome P450 2D6 is more than 30 µM. Further, the Vd in [2] amounted to 0.9 L/kg. Also, the MRT in series [3] was 3.1 h; in series [10], 4.8 h; in series [11], 23 h. The inhibition in series [5], in series [8] and in [9] was less than 50% each time. Further, the Activity in the series with Mus musculus [6] is given as 22.2%; with Mus musculus [7], 110.6%. Also, the TDI entry at Cytochrome P450 3A4 was “Not Active”. In series [12], this molecule returned a bioavailability of 45%.
